Test results taken from ChEMBL document CHEMBL4765233, “From Lead to Drug Candidate: Optimization of 3-(Phenylethynyl)-1H-pyrazolo[3,4-d]pyrimidin-4-amine Derivatives as Agents for the Treatment of Triple Negative Breast Cancer” (J Med Chem, 2016).
Calls of active or inactive are those of the source. No cut-off for these calls is given here.

How the values were obtained:
[1] = Toxicity in SCID mouse xenografted with MDA-MB-231 cells assessed as animal death at 40 mg/kg, po qd for 15 days; format: organism-based; conditions: in vivo, dose 40 mg/kg/day, time 15 day, read-out: Activity
[2] = AUC (0 to t) in Sprague-Dawley rat at 10 mg/kg, po administered via gavage by LC-MS analysis; format: ADME, organism-based; parameters: dose 10 mg/kg; conditions: in vivo
[3] = Metabolic stability in dog liver microsomes assessed as parent compound remaining at 1 uM measured after 60 mins in presence of NADPH by HPLC-MS/MS analysis; format: ADME, Canis lupus familiaris, Microsome; conditions: read-out: Stabilty
Outline: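 Compound at 1 μM incubated with 0.5 mg/mL liver microsomes and 1 mM NADPH. Samples taken at 0, 10, 15, 30, 45 and 60 min and quenched with acetonitrile. After centrifugation, supernatant analysed by HPLC-MS/MS, with percent parent remaining relative to the 0 min area.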

[4] = molecular target: Fibroblast growth factor receptor 2 (Homo sapiens, UniProt P21802, N549H); assay: Inhibition of human recombinant FGFR2 N549H mutant (456 to 770 residues) using GGEEEEYFELVKKKK as substrate incubated for 40 mins in presence of [gamma33P-ATP] by radiometric scintillation counting analysis
[5] = molecular target: Receptor tyrosine-protein kinase erbB-2 (Homo sapiens, UniProt P04626, G778D); assay: Inhibition of human recombinant ERBB2 G778D mutant (676 to end residues) using poly(Glu,Tyr)4:1 as substrate incubated for 40 mins in presence of [gamma33P-ATP] by radiometric scintillation counting analysis
[6] = Inhibition of human recombinant EGFR T790M/L858R mutant (696 to end residues) using GGMEDIYFEFMGGKKK as substrate incubated for 40 mins in presence of [gamma33P-ATP] by radiometric scintillation counting analysis
Outline: (§1)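 Radiometric kinase assay run as an external profiling service, with ATP at the Km of each kinase. IC50 values are means of two independent experiments.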

[7] = molecular target: Mitogen-activated protein kinase 14 (Homo sapiens, UniProt Q16539); assay: Inhibition of human full length recombinant p38alpha using myelin basic protein as substrate incubated for 40 mins in presence of [gamma33P-ATP] by radiometric scintillation counting analysis; outline: as §1
Ephrin type-A receptor 4 = Ephrin type-A receptor 4 (Homo sapiens, UniProt P54764); assay: Inhibition of human recombinant EPHA4 (601 to 892 residues) using poly(Glu,Tyr)4:1 as substrate incubated for 40 mins in presence of [gamma33P-ATP] by radiometric scintillation counting analysis; outline: as §1
MDA-MB-415 = assay: Antiproliferative activity against human MDA-MB-415 cells assessed as reduction in cell viability incubated for 72 hrs by MTT assay; format: functional, cell-based; conditions: MDA-MB-415, 72 h
Outline: (§2)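 MTT viability assay. ATCC cell lines were grown in designated medium with 10% FBS at 37 °C, 5% CO2. Cells seeded at 1500−30000 per well and incubated 24 h, then exposed to compound (0−10 μg/mL) for 72 h. MTT added for 2−4 h. Formazan dissolved in DMSO (adherent) or acidified SDS overnight (suspension), absorbance read at 570 nm. Triplicates; IC50 calculated.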

ZR-75-1 = assay: Antiproliferative activity against human ZR-75-1 cells assessed as reduction in cell viability incubated for 72 hrs by MTT assay; format: functional, cell-based; conditions: ZR-75-1, 72 h; outline: as §2
MIA PaCa-2 = assay: Antiproliferative activity against human MIA PaCa-2 cells assessed as reduction in cell viability incubated for 72 hrs by MTT assay; format: functional, cell-based; conditions: MIA PaCa-2, 72 h; outline: as §2
Ramos = assay: Antiproliferative activity against human Ramos cells assessed as reduction in cell viability incubated for 72 hrs by MTT assay; format: functional, cell-based; outline: as §2
L929 = assay: Cytotoxicity against mouse L929 cells assessed as reduction in cell viability incubated for 72 hrs by MTT assay; format: cell-based; conditions: L929, 72 h; outline: as §2
MDA-MB-231 [8] = assay: Induction of apoptosis in human MDA-MB-231 cells assessed as live cells at 0.01 uM incubated for 24 hrs by annexin V-FITC and propidium iodide staining based flow cytometry analysis (reference value: 96.95 %); format: functional
MDA-MB-231 [9] = assay: Induction of apoptosis in human MDA-MB-231 cells assessed as late apoptotic cells at 0.03 uM incubated for 24 hrs by annexin V-FITC and propidium iodide staining based flow cytometry analysis (reference value: 0.85 %); format: functional
MDA-MB-231 [10] = assay: Induction of apoptosis in human MDA-MB-231 cells assessed as late apoptotic cells at 0.1 uM incubated for 24 hrs by annexin V-FITC and propidium iodide staining based flow cytometry analysis (reference value: 0.85 %); format: functional
MDA-MB-231 [11] = assay: Induction of apoptosis in human MDA-MB-231 cells assessed as early apoptotic cells at 0.1 uM incubated for 24 hrs by annexin V-FITC and propidium iodide staining based flow cytometry analysis (reference value: 2 %); format: functional
MDA-MB-231 [12] = assay: Increase in cleaved caspase-3 level in human MDA-MB-231 cells incubated for 20 hrs by Western blot analysis; format: functional, cell-based; conditions: dose 0.01-0.3 µM
Outline: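 MDA-MB-231 cells given a concentration series for 20 h at 37 °C. Cells lysed in RIPA with protease cocktail, cleared at 12000 rpm, 4 °C. Protein quantified by Bradford, equal amounts run on SDS-PAGE, transferred to PVDF and immunoblotted.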

Mus musculus [13] = assay: In vivo inhibition of ERK in SCID mouse xenografted with human MDA-MB-231 cells assessed as reduction in phosphorylation of ERK in tumor tissue at 40 mg/kg, po QD for 21 days by immunohistochemical analysis; format: functional, organism-based; conditions: dose 40.0 mg/kg/day, time 21.0 day
Outline: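 Tumors taken from xenografted SCID mice dosed orally at 40 mg/kg/q.d. or given control; mice euthanized at set times. Tumors formalin-fixed and paraffin-embedded, stained by immunohistochemistry for phospho-proteins, and imaged by light microscopy.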

Mus musculus [14] = assay: Reduction in CD31 expression in tumor tissue of SCID mouse xenografted with human MDA-MB-231 cells at 40 mg/kg, po QD for 21 days by immunohistochemical analysis; format: functional, organism-based; conditions: dose 40.0 mg/kg/day, time 21.0 day
Outline: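 SCID mice carried subcutaneous MDA-MB-231 xenografts (5 × 10^6 cells in 100 μL). Oral dosing in water with 25% PEG400 and 5% DMSO began at 150–200 mm3. Tumours were removed at the end of study, formalin-fixed and paraffin-embedded, then immunostained.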

[15] = Acute toxicity in female Sprague-Dawley rat assessed as increase of body weight at 200 mg/kg, po administered as single dose and monitored every 3 days; format: organism-based; conditions: in vivo, 72 h
Outline: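 Sprague-Dawley rats (n = 3) received a single oral dose of 200 mg/kg in sterile water with 25% (v/v) PEG400 plus 5% DMSO. Behaviour and side effects were monitored daily, and average body weight was measured every 3 days.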

[16] = Acute toxicity in Sprague-Dawley rat assessed as histopathological changes in kidney at 100 mg/kg, po administered as single dose measured after 24 hrs by H and E staining based light microscope analysis; format: organism-based; conditions: in vivo
Outline: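 Sprague-Dawley rats received a single oral dose of 100 mg/kg in sterile water with 25% (v/v) PEG400 plus 5% DMSO. Organs were examined by histology and immunohistochemistry for pathological changes. Behaviour and side effects were checked daily.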

Receptor tyrosine-protein kinase erbB-2, sequence (P04626 23-1255 G778D limits assumed): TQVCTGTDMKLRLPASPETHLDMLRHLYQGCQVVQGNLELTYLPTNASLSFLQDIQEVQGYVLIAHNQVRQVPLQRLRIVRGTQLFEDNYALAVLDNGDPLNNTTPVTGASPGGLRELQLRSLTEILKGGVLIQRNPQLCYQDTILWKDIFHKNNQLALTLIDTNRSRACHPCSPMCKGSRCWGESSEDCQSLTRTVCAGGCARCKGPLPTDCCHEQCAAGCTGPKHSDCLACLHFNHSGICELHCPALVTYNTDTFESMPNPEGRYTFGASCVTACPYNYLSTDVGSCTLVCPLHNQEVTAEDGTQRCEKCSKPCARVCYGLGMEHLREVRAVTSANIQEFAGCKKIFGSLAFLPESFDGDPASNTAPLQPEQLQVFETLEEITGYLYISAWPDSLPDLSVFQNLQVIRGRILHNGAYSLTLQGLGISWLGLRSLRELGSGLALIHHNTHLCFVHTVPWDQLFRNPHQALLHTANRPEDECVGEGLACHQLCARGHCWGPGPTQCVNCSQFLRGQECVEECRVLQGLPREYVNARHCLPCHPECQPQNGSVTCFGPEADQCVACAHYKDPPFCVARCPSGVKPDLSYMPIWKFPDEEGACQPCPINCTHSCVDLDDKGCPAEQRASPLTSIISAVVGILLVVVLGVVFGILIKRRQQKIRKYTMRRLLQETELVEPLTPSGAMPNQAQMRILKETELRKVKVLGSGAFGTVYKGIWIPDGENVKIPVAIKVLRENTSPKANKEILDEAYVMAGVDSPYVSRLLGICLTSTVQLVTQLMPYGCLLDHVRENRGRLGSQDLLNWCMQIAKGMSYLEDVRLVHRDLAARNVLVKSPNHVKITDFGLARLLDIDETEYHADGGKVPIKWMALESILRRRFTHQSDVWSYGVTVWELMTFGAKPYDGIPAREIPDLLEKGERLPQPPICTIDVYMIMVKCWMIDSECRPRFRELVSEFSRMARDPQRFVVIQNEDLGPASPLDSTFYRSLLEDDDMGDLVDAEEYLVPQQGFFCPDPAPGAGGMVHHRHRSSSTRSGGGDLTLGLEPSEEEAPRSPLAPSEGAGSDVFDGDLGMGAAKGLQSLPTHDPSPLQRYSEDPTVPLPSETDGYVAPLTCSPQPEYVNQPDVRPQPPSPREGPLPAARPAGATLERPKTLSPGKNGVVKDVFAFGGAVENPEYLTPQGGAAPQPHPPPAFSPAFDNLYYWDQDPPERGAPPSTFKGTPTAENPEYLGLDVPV
Ephrin type-A receptor 4, sequence (P54764 whole entry, the tested form may be a part): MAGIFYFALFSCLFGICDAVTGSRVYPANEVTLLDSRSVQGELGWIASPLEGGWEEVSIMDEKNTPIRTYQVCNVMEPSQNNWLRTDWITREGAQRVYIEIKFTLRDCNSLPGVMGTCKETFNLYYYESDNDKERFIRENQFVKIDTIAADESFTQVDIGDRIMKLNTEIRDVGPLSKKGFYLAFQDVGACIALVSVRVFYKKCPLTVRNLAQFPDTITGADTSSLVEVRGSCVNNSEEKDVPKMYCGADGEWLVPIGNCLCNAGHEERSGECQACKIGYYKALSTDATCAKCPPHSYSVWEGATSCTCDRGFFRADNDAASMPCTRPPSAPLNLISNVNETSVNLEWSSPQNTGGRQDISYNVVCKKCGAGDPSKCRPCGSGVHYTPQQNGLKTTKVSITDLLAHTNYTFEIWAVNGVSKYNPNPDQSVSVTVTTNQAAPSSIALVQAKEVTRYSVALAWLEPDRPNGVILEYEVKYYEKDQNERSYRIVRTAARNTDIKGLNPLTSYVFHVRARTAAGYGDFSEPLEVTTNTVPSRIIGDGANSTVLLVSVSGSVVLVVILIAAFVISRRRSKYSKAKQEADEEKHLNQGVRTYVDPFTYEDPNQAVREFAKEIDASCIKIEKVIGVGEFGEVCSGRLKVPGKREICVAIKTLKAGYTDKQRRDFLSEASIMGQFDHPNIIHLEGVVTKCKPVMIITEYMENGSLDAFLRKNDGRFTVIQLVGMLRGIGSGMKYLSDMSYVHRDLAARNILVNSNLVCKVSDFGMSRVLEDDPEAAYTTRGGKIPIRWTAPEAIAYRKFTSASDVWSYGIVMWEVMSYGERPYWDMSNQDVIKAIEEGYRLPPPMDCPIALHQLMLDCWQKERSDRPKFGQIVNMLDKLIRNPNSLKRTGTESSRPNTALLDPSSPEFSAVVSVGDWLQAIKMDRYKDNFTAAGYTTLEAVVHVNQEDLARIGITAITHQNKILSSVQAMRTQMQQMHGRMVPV
Fibroblast growth factor receptor 2, sequence (P21802 22-821 N549H limits assumed): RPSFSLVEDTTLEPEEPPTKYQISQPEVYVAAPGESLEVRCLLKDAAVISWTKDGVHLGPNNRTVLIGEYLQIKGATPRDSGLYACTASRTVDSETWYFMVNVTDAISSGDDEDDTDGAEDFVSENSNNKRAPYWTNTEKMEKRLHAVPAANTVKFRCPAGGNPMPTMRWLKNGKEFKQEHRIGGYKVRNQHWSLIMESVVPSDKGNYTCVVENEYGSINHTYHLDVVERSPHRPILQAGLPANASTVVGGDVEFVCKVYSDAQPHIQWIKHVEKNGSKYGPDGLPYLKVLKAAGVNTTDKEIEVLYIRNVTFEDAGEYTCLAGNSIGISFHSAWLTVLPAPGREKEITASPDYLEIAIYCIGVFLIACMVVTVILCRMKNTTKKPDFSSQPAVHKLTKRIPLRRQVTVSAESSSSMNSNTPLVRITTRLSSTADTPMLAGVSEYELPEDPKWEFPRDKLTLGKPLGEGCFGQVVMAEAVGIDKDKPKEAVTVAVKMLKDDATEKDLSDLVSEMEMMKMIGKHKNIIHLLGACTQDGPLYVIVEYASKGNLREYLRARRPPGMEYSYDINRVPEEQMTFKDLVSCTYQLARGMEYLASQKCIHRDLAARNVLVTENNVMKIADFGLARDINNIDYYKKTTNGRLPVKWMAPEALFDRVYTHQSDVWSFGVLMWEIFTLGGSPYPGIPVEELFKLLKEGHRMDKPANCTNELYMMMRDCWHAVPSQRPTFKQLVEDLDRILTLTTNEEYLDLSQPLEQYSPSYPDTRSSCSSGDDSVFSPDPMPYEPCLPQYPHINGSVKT
Mitogen-activated protein kinase 14, sequence (Q16539 whole entry, the tested form may be a part): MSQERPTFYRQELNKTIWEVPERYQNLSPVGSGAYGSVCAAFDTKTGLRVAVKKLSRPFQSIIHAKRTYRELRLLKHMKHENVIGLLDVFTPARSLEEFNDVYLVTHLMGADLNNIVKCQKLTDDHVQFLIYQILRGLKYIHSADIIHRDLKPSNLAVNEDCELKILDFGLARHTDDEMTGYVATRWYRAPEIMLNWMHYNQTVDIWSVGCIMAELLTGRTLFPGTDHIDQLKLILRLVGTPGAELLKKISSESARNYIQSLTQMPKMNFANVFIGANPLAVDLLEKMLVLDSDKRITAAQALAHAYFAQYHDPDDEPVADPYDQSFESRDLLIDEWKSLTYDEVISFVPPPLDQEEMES

Cc1ccc(NC(=O)c2ccc(C)c(C(F)(F)F)c2)cc1C#Cc1nn([C@H]2CC[C@H](O)CC2)c2ncnc(N)c12
mortality at 360 h [1]: 0%
AUC(0-t) [2]: 2860 ng·h/mL
remaining at 1 h, 1 µM [3]: > 90%
IC50 [4]: 40 nM
IC50 [5]: 165 nM
IC50 [6]: 8 nM
IC50 [7]: 342 nM
IC50 (Ephrin type-A receptor 4): 227 nM
IC50 (MDA-MB-415): 10 µM
IC50 (ZR-75-1): 10 µM
IC50 (MIA PaCa-2): < 600 nM
IC50 (Ramos): 10 µM
IC50 (L929): > 10 µM
Activity (MDA-MB-231 [8]): 91.3%
Activity (MDA-MB-231 [9]): 11.2%
Activity (MDA-MB-231 [10]): 17.35%
Activity (MDA-MB-231 [11]): 13.48%
Activity (MDA-MB-231 [12]): Dose-dependent effect
inhibition (Mus musculus [13]): Active
inhibition (Mus musculus [14]): Active
Activity [15]: Non-Toxic
Activity [16]: Non-Toxic
